The list is not random: actives were taken first. Their share in the collection is about 1.5%.
APJ ag – activates the human apelin receptor APJ; activation, % at 20 µM; hit rate 0.11% among 330,000; CHO-K1 APJ PathHunter beta-arrestin, luminescence; 0% DMSO wells, 100% apelin; P35414;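 active means activation more than six SD over the plate average, tested at 20 µM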;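 further: 0% = DMSO alone and 100% = apelin-13 at 10 nM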
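Assay system: CHO-K1 APJ beta-arrestin complementation cell line / Compound: single test compound dose, 20 µM final, 1% DMSO / Times: overnight seeding, 90 min compound at 25 °C, 1 h detection / Technique: beta-gal luminescence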
APJ antagonist – blocks the human apelin receptor APJ; P35414; CHO-K1 APJ beta-arrestin complementation, luminescence; inhibition, % at 20 µM; hit rate 0.32% among 330,000; AID 2521;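 active means inhibition above about 40% at 20 µM, limit read from the data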;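 further: cells challenged with 10 nM apelin-13 agonist together with compound; plate controls were apelin-13 plus DMSO wells for no effect and DMSO wells lacking apelin-13 for full effect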
CXCR6 inh – CXCR6 (human) receptor inhibition; O00574; CHO-K1 PathHunter CXCR6 beta-arrestin, luminescence; inhibition, % at 20 µM; hit rate 0.36% among 360,000; AID 602244; in the data active means inhibition above about 34%, passing the limit was not always enough;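 further: antagonist mode with CXCL16 agonist at 10 nM final; 0% = 10 nM CXCL16 with DMSO and 100% = unstimulated wells without agonist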
Target sequence (O00574 whole entry, looked up): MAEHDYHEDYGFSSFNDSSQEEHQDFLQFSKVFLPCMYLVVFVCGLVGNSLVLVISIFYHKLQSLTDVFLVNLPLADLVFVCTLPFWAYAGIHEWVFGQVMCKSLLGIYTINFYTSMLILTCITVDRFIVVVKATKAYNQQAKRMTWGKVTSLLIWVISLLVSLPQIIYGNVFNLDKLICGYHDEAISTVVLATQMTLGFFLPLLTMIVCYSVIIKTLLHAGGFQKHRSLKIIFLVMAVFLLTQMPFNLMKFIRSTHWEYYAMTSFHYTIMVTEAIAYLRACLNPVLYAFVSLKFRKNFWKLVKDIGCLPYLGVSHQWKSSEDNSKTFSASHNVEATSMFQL
CCR6 antag – blocks CCL20-driven beta-arrestin recruitment at human CCR6. inhibition, % at 20 µM. P51684. CHO-K1 CCR6 PathHunter beta-arrestin, luminescence, CCL20-stimulated. hit rate 0.49% among 340,000. AID 493098;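 active means compounds whose inhibition of the agonist-driven luminescence signal at 20 µM reaches about 50%, limit read from the data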;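 further: cells stimulated with CCL20 at 14 nM final; plate controls were DMSO with CCL20 for no effect and DMSO without agonist for full effect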
EBI2 antag – EBI2 (human) antagonism; P32249; EBI2 beta-arrestin recruitment, luminescence, 7a,25-OHC stimulated; inhibition, % at 5 µM; hit rate 0.81% among 360,000; in the data active means inhibition above about 38%;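 further: enzyme fragment complementation signal reports receptor beta-arrestin coupling in cells; 0% = agonist plus DMSO wells and 100% = wells without agonist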
Target sequence (P32249 whole entry, looked up, the tested form may be a part): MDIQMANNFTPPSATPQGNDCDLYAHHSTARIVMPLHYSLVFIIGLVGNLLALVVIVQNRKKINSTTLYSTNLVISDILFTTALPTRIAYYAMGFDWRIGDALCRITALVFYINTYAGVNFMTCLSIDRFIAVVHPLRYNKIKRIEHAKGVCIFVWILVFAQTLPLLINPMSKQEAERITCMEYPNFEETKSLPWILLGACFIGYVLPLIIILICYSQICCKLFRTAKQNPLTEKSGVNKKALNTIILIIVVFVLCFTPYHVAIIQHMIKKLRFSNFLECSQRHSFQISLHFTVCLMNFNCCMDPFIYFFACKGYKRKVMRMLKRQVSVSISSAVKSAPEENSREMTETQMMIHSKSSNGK
EBI2 conf – confirmation of human EBI2 receptor antagonists; inhibition, % at 5 µM; hit rate 29% among 2,400; shares compounds with EBI2 antag; EBI2 beta-arrestin luminescence, 7a,25-OHC antagonism; AID 651997;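 active means inhibition of at least 50%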
EBI2 agonist – counter-screen for EBI2 antagonists: EBI2 agonist activity | AID 652000 | shares compounds with EBI2 antag | EBI2-expressing cells, agonist mode, luminescence, 60 min; 0% vehicle, 100% 7α,25-dihydroxycholesterol control | activation, % at 5 µM | 2,400 tested, under 10 active;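 active means activation of at least 50%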
bGal cs – beta-galactosidase inhibition counter-screen; shares compounds with EBI2 antag; purified beta-galactosidase, luminescent Galacton Star, 15 min; inhibition, % at 5 µM; hit rate 1% among 2,400; AID 652176;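 active means replicate-average signal at least 3 plate SD below neutral wells, shown as high inhibition, flagging enzyme-inhibiting false positives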;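 further: 0% = DMSO wells with enzyme and 100% = wells lacking enzyme; higher means stronger loss of beta-gal luminescence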
* hit, by the source's call; · = not tested or not shown.

SMILES	APJ ag	APJ antagonist	CXCR6 inh	CCR6 antag	EBI2 antag	EBI2 conf	EBI2 agonist	bGal cs
Clc1cccc(Cl)c1/C=C/c1nc2ccccc2[nH]1	2.8	-1.9	-5.0	-4.0	12.8	·	·	·
Cc1cccc(N(C)c2ncnc3onc(-c4ccc(F)cc4)c23)c1C	2.2	-48.7	-6.5	9.1	62.5*	26.9	-1.9	-7.2
CC(=O)CSc1nc2ccc(Nc3nc(N4CCOCC4)nc(N4CCOCC4)n3)cc2s1	0.0	-11.5	-0.9	-0.8	44.1*	21.9	-0.9	-14.4
COc1ccc(N2CCN(C(=O)COc3ccc(Cl)cc3Cl)CC2)cc1	-3.5	20.7	-8.8	2.7	51.3*	21.4	-1.8	-9.7
COc1ccccc1CNC(=O)CSc1nc(-c2ccccc2)cn1N	-4.8	2.9	5.8	11.5	7.0	·	·	·
C#CCN(C[C@@H]1[C@@H](OC(=O)NCCCCCC)[C@@H](OC(=O)NCCCCCC)Cn2c(=O)ccc(=O)n21)S(=O)(=O)c1ccc(C)cc1	·	·	-0.3	·	37.8	·	·	·
Cc1ccc(Oc2ncc(-c3ccc(Cl)cc3)cn2)cc1	1.1	-12.6	-10.0	5.3	90.0*	58.2*	-0.6	-8.6
COc1ccc(CN2CCN(C(=O)c3cccc4ccccc34)CC2)c(OC)c1OC	-3.5	-15.9	2.7	1.0	2.2	·	·	·
CCOC(=O)C1CCN(CC(C)(C)NS(=O)(=O)c2ccccc2)CC1	1.9	11.6	-16.5	6.6	6.0	·	·	·
O=C(CSc1nncc2ccccc12)Nc1cccc(O)c1	0.8	-14.4	1.1	6.6	-9.1	·	·	·
O=C(NCCC1=CCCCC1)c1cc(COc2ccc(F)cc2Cl)on1	1.7	-26.6	-10.4	18.9	6.6	·	·	·
CC(=O)Nc1cc(C(=O)OCC(=O)c2ccc(C)cc2)ccc1C	-2.0	-5.7	26.0	-18.6	0.8	·	·	·
Cc1ccc(NC(=O)N2CCC(O)(c3ccc(Cl)cc3)CC2)cc1	2.9	1.5	-6.8	8.0	77.9*	75.3*	0.0	9.2
CCC(C)(C)n1nnnc1C(c1ccc(F)cc1)N1CCN(C(=O)c2ccco2)CC1 (stereo unspecified)	-2.7	12.1	2.2	14.6	-2.1	·	·	·
CC(C)(C)c1ccc(CC(=O)N2CCC2(C)C(=O)NS(=O)(=O)c2cccs2)cc1 (stereo unspecified)	·	·	-0.2	·	-4.0	·	·	·
OC(COc1ccc(Cl)cc1)CN1CCCCC1 (stereo unspecified)	-1.0	0.9	-2.0	8.1	-6.0	·	·	·
Cc1cc(C)c2c(=O)n3c(nc2c1)C(Cc1ccccc1)NC(=O)c1cc2ccccc2cc1-3 (stereo unspecified)	·	·	0.4	·	76.3*	37.8	-1.9	-11.3
O=C(CSc1nnc(C23CC4CC(CC(C4)C2)C3)o1)Nc1ccc(N2CCOCC2)c(Cl)c1	2.0	-11.6	1.6	-6.0	58.1*	19.1	-2.3	-7.0
Cc1cccc(C)c1NC(=O)C1(C)CSCC(=O)N1CCC(C)C (stereo unspecified)	·	·	·	·	2.0	·	·	·
COC(=O)c1ccc2nc(C3CCCCC3)c(Cc3ccccc3)n2c1	·	·	2.3	·	50.6*	65.1*	-0.8	-17.2
COc1ccc(N2CCN(C(=O)c3cc(=O)c4cc(Cl)ccc4o3)CC2)cc1	-4.0	5.5	-11.8	6.8	96.0*	92.7*	-0.8	-20.9
O=C(Cc1ccccn1)c1ccncc1	·	·	3.5	13.5	-6.8	·	·	·
CCCCn1c2ccc(F)cc2c2nnc(SCCN3CCOCC3)nc21	-1.6	4.3	4.6	0.8	63.4*	30.8	0.4	9.2
COCCCn1cc(CN2CC(N3CCN(C)CC3)CS2(=O)=O)nn1 (stereo unspecified)	·	·	-6.0	·	-10.1	·	·	·
CC(C)(C)OC(=O)N1CCC[C@H]1c1nnc(SCC(=O)Nc2cccc(Cl)c2)o1	0.8	17.9	-14.5	7.7	-5.0	·	·	·
SMILES	APJ ag	APJ antagonist	CXCR6 inh	CCR6 antag	EBI2 antag	EBI2 conf	EBI2 agonist	bGal cs
O=C(COc1ccc2ccccc2c1)Nc1ccc(S(=O)(=O)N2CCCCCC2)cc1	3.1	4.1	-11.7	9.6	55.9*	12.4	0.8	9.4
COc1ccc(NC(=O)C2CCCNC2=O)cc1 (stereo unspecified)	-1.1	-2.9	3.1	-0.7	-9.1	·	·	·
COc1cc(/C=C(\C#N)C(N)=O)ccc1OS(=O)(=O)c1ccc(C)cc1	-3.5	-22.2	4.2	17.4	52.4*	56.2*	1.4	-6.8
Cc1cccc(-c2nc3c(s2)CCc2onc(-c4ccc(Br)cc4)c2-3)c1	-1.6	-32.9	-0.5	0.1	-7.6	·	·	·
O=C(NCc1ccccc1)C1C(c2ccc3c(c2)OCO3)=Nc2ccccc2N1C(=O)c1ccco1 (stereo unspecified)	·	·	·	·	-7.8	·	·	·
Cc1cc(C)c(S(=O)(=O)Nc2ccc(N(C)C)cc2)c(C)c1-n1cnnn1	1.9	-26.5	-8.5	-10.5	65.1*	33.4	2.2	2.8
Cc1ccc(CON=C2CCN(c3ncc(C(F)(F)F)cc3Cl)CC2)cc1	0.5	12.2	0.7	-18.3	42.8*	3.7	0.2	-11.9
O=C(Cn1nnc2c(sc3nc4c(c(-c5ccccc5)c32)CCC4)c1=O)c1ccccc1	-2.3	-17.6	3.1	9.2	29.1*	-0.3	1.3	4.2
CCCOc1ccccc1Cn1c(=O)oc2ccccc21	-2.3	0.7	0.0	22.2	11.5	·	·	·
COc1ccc(CN2CCC3CC2c2cc(Cl)ccc23)cc1 (stereo unspecified)	·	·	-0.7	-1.9	18.2	·	·	·
COc1ccc(CCC(C)N(C)Cc2ccccc2)cc1 (stereo unspecified)	-3.6	6.8	0.2	4.5	-1.8	·	·	·
CO/N=C/c1ccc(Oc2ccc(C)cc2)nc1	-1.8	10.2	-2.8	18.2	87.4*	73.2*	-0.1	6.5
COC(=O)C(C)NC(=O)C1CCCN1C(=O)CNC(=O)OCc1ccccc1 (stereo unspecified)	-3.0	6.7	3.9	2.4	3.7	·	·	·
CCCCn1nnnc1C(c1ccc(OC)cc1)N1CCN(C/C=C/c2ccccc2)CC1 (stereo unspecified)	·	·	18.9	·	58.2*	25.5	2.2	12.3
CC(C)N(C)c1ncnc2c1ncn2[C@H]1CN(Cc2ccc(Cl)cc2)C[C@@H](CO)O1	·	·	-0.4	·	82.8*	77.0*	-2.3	-8.7
OC[C@@H]1CN(Cc2ccc(F)cc2)C[C@H](n2cnc3c(NC4CC4)ncnc32)O1	·	·	-6.4	·	64.6*	65.6*	1.1	9.3
CC(/C=N/n1c(-c2ccc(Cl)cc2)n[nH]c1=S)=C\c1ccco1	-1.6	-11.7	12.9	17.0	-8.5	·	·	·
CCn1c(SCC(=O)N/N=C/c2ccc(C)o2)nnc1-c1ccccc1	-0.6	-6.6	10.4	-3.8	51.1*	25.5	2.6	2.9

High-throughput results (PubChem)
